Activity calls are given as the source filed them. The rule behind the calls is not given here.
Columns and labels:
[1] = biological target: Eukaryotic translation initiation factor 4E-binding protein 1 (Homo sapiens) (UniProt Q13541); assay: Induction of 4E-BP1 phosphorylation at Thr70 in human A549 cells at 500 uM after 6 hrs by Western blotting analysis; format: cell-based
In short: (§1)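 A549 cells were exposed to 250 and 500 µM for 6 h, harvested and lysed. Equal total protein was loaded for SDS-PAGE and immunoblot. Probes were p-4E-BP1 (T37/46, S65, T70), p-S6 (S235/236), eIF4E and cleaved PARP, detected by chemiluminescence.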

[2] = Cytotoxicity against human PC3 cells after 48 hrs by alamar blue assay; format: functional, cell-based; conditions: PC-3, 48 h
In short: (§2)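 Cells seeded at 3 × 10^3/well in F-12K with 10% FBS, 2 mM L-glutamine and penicillin/streptomycin, then left to adhere overnight. Medium was replaced with nine 2- or 3-fold dilutions, with 0.5% DMSO vehicle and 1.5 mM H2O2 controls. Incubation was 48 h at 37 °C, 5% CO2. Resazurin (0.25 mg/mL stock) was added for 3 h and fluorescence read ([…], em 590 nm). IC50 came from a nonlinear dose-response fit; mean ± SD, triplicates, three independent experiments.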

A549 [3] = assay: Cytotoxicity against human A549 cells after 48 hrs by alamar blue assay; format: functional, cell-based; conditions: A549, 48 h; in short: as §2
[4] = biological target: Eukaryotic translation initiation factor 4E-binding protein 1 (Homo sapiens) (UniProt Q13541); assay: Induction of 4E-BP1 phosphorylation at Thr70 in human A549 cells at 250 uM after 6 hrs by Western blotting analysis; format: cell-based; in short: as §1
[5] = biological target: Eukaryotic translation initiation factor 4E-binding protein 1 (Homo sapiens) (UniProt Q13541); assay: Induction of 4E-BP1 phosphorylation at Thr37/46 in human A549 cells at 250 uM after 6 hrs by Western blotting analysis; format: cell-based; in short: as §1
[6] = biological target: Eukaryotic translation initiation factor 4E-binding protein 1 (Homo sapiens) (UniProt Q13541); assay: Induction of 4E-BP1 phosphorylation at Thr37/46 in human A549 cells at 500 uM after 6 hrs by Western blotting analysis; format: cell-based; in short: as §1
[7] = biological target: Eukaryotic translation initiation factor 4E-binding protein 1 (Homo sapiens) (UniProt Q13541); assay: Induction of 4E-BP1 phosphorylation at Ser65 in human A549 cells at 250 uM after 6 hrs by Western blotting analysis; format: cell-based; in short: as §1
[8] = biological target: Small ribosomal subunit protein eS6 (Homo sapiens) (UniProt P62753); assay: Inhibition of S6 ribosomal protein phosphorylation in human A549 cells at 250 to 500 uM after 6 hrs by Western blotting analysis; format: cell-based; in short: as §1
[9] = biological target: Eukaryotic translation initiation factor 4E-binding protein 1 (Homo sapiens) (UniProt Q13541); assay: Induction of 4E-BP1 phosphorylation at Ser65 in human A549 cells at 500 uM after 6 hrs by Western blotting analysis; format: cell-based; in short: as §1
[10] = Cytotoxicity against human PC3 cells at 250 uM after 48 hrs by alamar blue assay; format: functional; conditions: PC-3, 48 h
In short: (§3)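 Single 250 µM concentration. Cells seeded at 3 × 10^3/well in F-12K with 10% FBS and 2 mM L-glutamine, then adhered overnight. Exposure was 48 h at 37 °C, 5% CO2, alongside 0.5% DMSO vehicle and 1.5 mM H2O2 controls. Viability was measured by resazurin reduction (0.25 mg/mL stock, 3 h) with fluorescence read at […], em 590 nm.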

A549 [11] = assay: Cytotoxicity against human A549 cells at 250 uM after 48 hrs by alamar blue assay; format: functional; conditions: A549, 48 h; in short: as §3
A549 [12] = assay: Increase in PARP cleavage in human A549 cells at 250 to 500 uM after 6 hrs by Western blotting analysis; format: cell-based; in short: as §1

Sequence of Eukaryotic translation initiation factor 4E-binding protein 1 (Homo sapiens) (Q13541 whole entry): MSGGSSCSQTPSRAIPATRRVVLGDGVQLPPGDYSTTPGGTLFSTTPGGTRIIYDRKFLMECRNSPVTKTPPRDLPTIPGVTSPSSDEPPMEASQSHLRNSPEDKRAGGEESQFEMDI

| Activity [1] | Activity [4] | Activity [5] | Activity [6] | Activity [7] | inhibition [8] | Activity [9] | SMILES | IC50 [2] [µM] | IC50 (A549 [3]) [µM] | inhibition at 250 µM [10] [%] | inhibition at 250 µM (A549 [11]) [%] | Activity (A549 [12]) |
| --- | --- | --- | --- | --- | --- | --- | --- | --- | --- | --- | --- | --- |
| inactive | inactive | inactive | inactive | inactive | inactive | inactive | C=C(C)[C@@H]1CC=C(CO)CC1 [PERILLYL ALCOHOL] | 380 | 350 |  |  |  |
|  |  |  |  |  |  |  | C=C(C)[C@@H]1CC=C(CN(OC)C2O[C@@H](CO)[C@H](N=[N+]=[N-])[C@@H](O)[C@@H]2O)CC1 (stereo not given in full) | 263 | 451 | > 40 | > 40 |  |
|  |  |  |  |  |  |  | C=C(C)[C@@H]1CC=C(CN(OC)C2OC[C@@H](N=[N+]=[N-])[C@H](O)[C@H]2O)CC1 (stereo not given in full) | 170 | 76 | > 40 | > 40 |  |
|  |  |  |  |  |  |  | C=C(C)[C@@H]1CC=C(/C=N/OC)CC1 |  |  | > 40 | > 40 |  |
|  |  |  |  |  |  |  | C=C(C)[C@@H]1CC=C(CN(OC)[C@@H]2O[C@H](CO)[C@@H](O)[C@H](O)[C@H]2NC(=O)N(C)N=O)CC1 | 232 | 185 | > 40 | > 40 |  |
|  |  |  |  |  |  |  | C=C(C)[C@@H]1CC=C(CN(OC)C2O[C@H](CN=[N+]=[N-])[C@@H](O)[C@H](O)[C@H]2O)CC1 (stereo not given in full) | 182 | 163 | > 40 | > 40 |  |
|  |  |  |  |  |  |  | C=C(C)[C@@H]1CC=C(CN(OC)C2O[C@H](CO)[C@@H](N=[N+]=[N-])[C@H](O)[C@H]2O)CC1 (stereo not given in full) | 22 | 4 | > 40 | > 40 |  |
|  |  |  |  |  |  |  | C=C(C)[C@@H]1CC=C(CN(OC)C2OC[C@@H](O)[C@H](O)[C@H]2O)CC1 (stereo not given in full) | 152 | 202 | > 40 | > 40 |  |
|  |  |  |  |  |  |  | C=CCOC(=O)NC[C@H]1OC(N(CC2=CC[C@@H](C(=C)C)CC2)OC)[C@H](O)[C@@H](O)[C@@H]1O (stereo not given in full) | 232 | 140 | > 40 | > 40 |  |
|  |  |  |  |  |  |  | C=C(C)[C@@H]1CC=C(CN(OC)C2O[C@H](CO)[C@@H](O)[C@H](O)[C@H]2N=[N+]=[N-])CC1 (stereo not given in full) | 176 | 221 | > 40 | > 40 |  |
| Active | Active | Active | Active | Active | Active | Active | C=C(C)[C@@H]1CC=C(CN(OC)C2O[C@H](CO)[C@@H](O)[C@H](NC(=O)CCCCCCCCC)[C@H]2O)CC1 (stereo not given in full) | 19 | 14 | > 40 | > 40 | Active |
|  |  |  |  |  |  |  | C=C(C)[C@@H]1CC=C(CN(OC)C2O[C@H](CNC(=O)CCCCCCCCC)[C@@H](O)[C@H](O)[C@H]2O)CC1 (stereo not given in full) | 30 | 14 | > 40 | > 40 |  |
| Active | Active | Active | Active | Active | Active | Active | C=C(C)[C@@H]1CC=C(CN(OC)C2O[C@H](CN=[N+]=[N-])[C@@H](N=[N+]=[N-])[C@H](O)[C@H]2O)CC1 (stereo not given in full) | 57 | 44 | > 40 | > 40 | Active |
|  |  |  |  |  |  |  | C=CCOC(=O)N[C@H]1C(N(CC2=CC[C@@H](C(=C)C)CC2)OC)O[C@H](CO)[C@@H](O)[C@@H]1O (stereo not given in full) | 826 | 114 | > 40 | > 40 |  |

— ChEMBL document CHEMBL3351713, “The identification of perillyl alcohol glycosides with improved antiproliferative activity” (J Med Chem, 2014)
